Measured values as given in ChEMBL document CHEMBL5500386, “Design, synthesis and bioactivity evaluation of 4-hydroxycoumarin derivatives as potential anti-inflammatory agents against acute lung injury and colitis” (Eur J Med Chem, 2024).
The source made the active and inactive calls. The rule behind the calls is not given here.

What was measured:
[1] = tested on: J774.A1; assay: Antiinflammatory activity in LPS-induced mouse J774.a1 cells assessed as inhibition of IL-6 production at 10 uM pretreated for 2 hrs followed by LPS stimulation and measured after 30 mins by ELISA relative to control; format: functional; details: time 2.5 hrs
Method in brief: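 J774A.1 cells (DMEM, 10 % FBS, 37 °C) treated with 10 μM compound or 4-HC for 2 h, then LPS. After 30 min, IL-6 in medium measured by ELISA. Result is % inhibition, mean ± SEM of three independent experiments.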

[2] = tested on: J774.A1; assay: Cytotoxicity against mouse J774.A1 cells assessed as reduction in cell viability at 10 uM measured after 24 hrs by MTT assay; format: toxicity, cell-based; details: j774.a1, 24 h
Method in brief: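 J774A.1 cells seeded and incubated 24 h, then exposed to 10 μM compound for 24 h. MTT (5.0 mg/mL) added as 10 % for 4 h, formazan dissolved in DMSO with 30 min shaking, absorbance read at 490 nm. Expressed as % of control.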

[3] = tested on: THP-1; assay: Antiinflammatory activity in LPS-induced human THP-1 cells assessed as reduction in IL-6 mRNA transcription pretreated for 2 hrs followed by LPS stimulation and measured after 6 hrs by RT-qPCR analysis; format: functional, cell-based; details: dose 2.5-10 µM
Method in brief: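 J774A.1 or THP-1 cells pretreated with compound for 2 h, then LPS 0.5 μg/mL for 6 h, in triplicate. Total RNA extracted and reverse-transcribed. IL-6 quantified by RT-qPCR over 40 cycles and normalised to β-actin.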

[4] = tested on: J774.A1; assay: Inhibition of LPS-induced NF-kappaB activation in mouse J774.A1 cells assessed as reduction in IkappaBalpha degradation at 5 to 20 uM pretreated for 2 hrs followed by LPS stimulation and measured after 30 mins by Western blot analysis; format: cell-based; details: dose 5-20 µM, time 2.5 hrs
Method in brief: (§1)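 J774A.1 macrophages pretreated with 20, 10 or 5 μM for 2 h, then LPS 0.5 μg/mL for 30 min. RIPA lysates quantified by Bradford. 40 μg run on 12.5 % SDS-PAGE and transferred to PVDF. Blocked 1.5 h in BSA, primary antibody overnight at 4 °C, secondary 2 h at room temperature, detected by ECL.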

[5] = tested on: J774.A1; assay: Inhibition of LPS-induced MAPK activation in mouse J774.A1 cells assessed as reduction in JNK phosphorylation at 5 to 20 uM pretreated for 2 hrs followed by LPS stimulation and measured after 30 mins by Western blot analysis; format: cell-based; details: dose 5-20 µM, time 2.5 hrs; method in brief: as §1
[6] = target: Interleukin-1 receptor-associated kinase 1 (Homo sapiens) (UniProt P51617); assay: Inhibition of IRAK1 (unknown origin) at 10 uM relative to control
Sequence of Interleukin-1 receptor-associated kinase 1 (Homo sapiens) (P51617 whole entry, looked up): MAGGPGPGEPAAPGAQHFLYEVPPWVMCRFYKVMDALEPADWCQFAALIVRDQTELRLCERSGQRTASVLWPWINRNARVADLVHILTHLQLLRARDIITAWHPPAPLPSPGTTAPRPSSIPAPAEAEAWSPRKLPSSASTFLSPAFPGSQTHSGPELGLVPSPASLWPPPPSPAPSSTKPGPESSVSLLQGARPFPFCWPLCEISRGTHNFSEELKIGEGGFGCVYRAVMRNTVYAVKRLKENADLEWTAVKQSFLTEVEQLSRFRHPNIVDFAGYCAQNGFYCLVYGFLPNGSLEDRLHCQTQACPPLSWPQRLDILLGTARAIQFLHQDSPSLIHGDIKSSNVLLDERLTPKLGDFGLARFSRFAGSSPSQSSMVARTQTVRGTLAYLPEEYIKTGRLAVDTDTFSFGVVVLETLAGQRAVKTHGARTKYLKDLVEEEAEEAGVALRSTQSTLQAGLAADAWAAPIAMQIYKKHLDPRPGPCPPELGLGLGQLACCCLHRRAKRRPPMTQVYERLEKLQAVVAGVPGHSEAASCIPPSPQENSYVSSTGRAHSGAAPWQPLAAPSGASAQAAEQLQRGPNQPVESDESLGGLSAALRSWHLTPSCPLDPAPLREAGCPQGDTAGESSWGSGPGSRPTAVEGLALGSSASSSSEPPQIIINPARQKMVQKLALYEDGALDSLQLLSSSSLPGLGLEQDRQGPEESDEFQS

[7] = tested on: Mus musculus; assay: Protection against LPS-induced C57BL/6 mouse model of acute lung injury assessed as reduction in number of neutrophils in BALF at 20 mg/kg, po administered 3 times for every 12 hrs followed by LPS stimulation at 5 mg/kg and measured after 6 hrs; format: functional, organism-based; details: time 30.0 hrs
Method in brief: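 C57BL/6 mice, 6 per group. Gavaged at 20 mg/kg three times at 12 h intervals; controls received saline, and dexamethasone 20 mg/kg served as reference. After the last dose, LPS 5 mg/kg given intratracheally. At 6 h, blood collected for serum IL-6 by ELISA. Left lung lavaged with 3 × 200 μL saline, and BALF assayed for IL-6, total protein and neutrophil count. Mean ± SEM, n = 6.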

[8] = tested on: Mus musculus; assay: Protection against LPS-induced C57BL/6 mouse model of acute lung injury assessed as reduction in thickening of the alveolar septum in lungs at 20 mg/kg, po administered 3 times for every 12 hrs followed by LPS stimulation at 5 mg/kg and measured after 6 hrs by H and E staining based analysis; format: functional, organism-based; details: time 30.0 hrs
Method in brief: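 LPS-induced ALI in C57BL/6 mice: 20 mg/kg orally three times at 12 h intervals, then intratracheal LPS 5 mg/kg, killed at 6 h. Lungs paraffin-embedded, cut into 5 μm sections and H&E stained. Viewed at ×20.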

[9] = tested on: Mus musculus; assay: Protection against LPS-induced C57BL/6 mouse model of acute lung injury assessed as reduction in interstitial edema in lungs at 20 mg/kg, po administered 3 times for every 12 hrs followed by LPS stimulation at 5 mg/kg and measured after 6 hrs by immunohistochemical staining based analysis; format: functional, organism-based; details: time 30.0 hrs
Method in brief: (§2)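 LPS-induced ALI in C57BL/6 mice: 20 mg/kg orally three times at 12 h intervals, then intratracheal LPS 5 mg/kg, lungs taken at 6 h. F4/80 IHC: xylene deparaffinisation, citrate pH 6 retrieval for 25 min, primary antibody at 4 °C for 12 h, secondary 1:2000, DAB and hematoxylin. Viewed at ×20.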

[10] = tested on: Mus musculus; assay: Protection against LPS-induced C57BL/6 mouse model of acute lung injury assessed as reduction in thickening of the alveolar septum at 20 mg/kg, po administered 3 times for every 12 hrs followed by LPS stimulation at 5 mg/kg and measured after 6 hrs by immunohistochemical staining based analysis; format: functional, organism-based; details: time 30.0 hrs; method in brief: as §2
[11] = tested on: Mus musculus; assay: Protection against LPS-induced C57BL/6 mouse model of acute lung injury assessed as reduction in immune markers at 20 mg/kg, po administered 3 times for every 12 hrs followed by LPS stimulation at 5 mg/kg and measured after 6 hrs by immunohistochemical staining based analysis; format: functional, organism-based; details: time 30.0 hrs; method in brief: as §2
[12] = tested on: Mus musculus; assay: Antiinflammatory activity in DSS-induced male C57BL/6 mouse model of inflammatory bowel disease assessed as increase in body weight at 20 mg/kg, IG administered with compound and DSS for 7 days followed by DSS replacement with distilled water for 3 days; format: functional, organism-based; details: time 10.0 day
[13] = Acute toxicity in male ICR mouse assessed as fatality at 500 to 1000 mg/kg, po administered daily for 10 days and measured daily; format: organism-based; details: in vivo, 240 h, dose 500-1000 mg/kg, time 10 day
Method in brief: (§3)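 Male ICR mice (8 weeks, 30 g ± 2 g), acclimatised 1 week, randomised into 1000 mg/kg, 500 mg/kg and untreated control groups (n = 24 total). Dosed by daily gavage, compound dissolved in 0.5 % DMSO then added to normal saline. Body weight and behaviour recorded daily. Euthanised after 10 days; heart, liver, spleen, lung and kidney examined by H&E staining.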

[14] = Acute toxicity in male ICR mouse assessed as reduction in body weight at 500 to 1000 mg/kg, po administered daily and measured on day 1; format: organism-based; details: in vivo, 24 h, dose 500-1000 mg/kg, time 1 day; method in brief: as §3
[15] = Acute toxicity in male ICR mouse assessed as reduction in body weight at 500 to 1000 mg/kg, po administered daily for 10 days and measured daily for 2 to 10 days; format: organism-based; details: in vivo, 240 h, dose 500-1000 mg/kg, time 10 day; method in brief: as §3
[16] = Cmax in male Sprague-Dawley rat at 1 mg/kg, iv measured upto 24 hrs by triple quadrupole mass spectrometric analysis; format: ADME, organism-based; details: in vivo
Method in brief: (§4)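 Male SD rats (8 weeks, 200 g ± 20 g), n = 3 per route. Oral: 10 mg/kg by gavage in 0.05 % DMSO/normal saline, tail-vein blood at 13 times from 10 min to 24 h. IV: 1 mg/kg tail vein in 5 % DMSO/30 % PEG400/65 % saline, 14 samples from 5 min to 24 h. Heparinised plasma precipitated with acetonitrile containing internal standard. Non-compartmental analysis on mean concentrations.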

[17] = AUC (0 to infinity) in male Sprague-Dawley rat at 10 mg/kg, po measured upto 24 hrs by triple quadrupole mass spectrometric analysis; format: ADME, organism-based; details: in vivo; method in brief: as §4

SMILES: CC(=O)N1CCN(CCOc2cc(=O)oc3ccccc23)CC1
- inhibition at 10 µM [1]: 51.6%
- Activity [2]: Non-Toxic
- Activity [3]: Dose-Dependent Effect
- inhibition [4]: inactive
- inhibition [5]: inactive
- inhibition [6]: 48.1%
- Activity [7]: Active
- Activity [8]: Active
- Activity [9]: Active
- Activity [10]: Active
- Activity [11]: Active
- Activity [12]: Active
- Activity [13]: Non-Toxic
- Activity [14]: Toxic
- Activity [15]: Non-Toxic
- Cmax [16]: 2.03 µg/mL
- AUC(0-inf) [17]: 3.26 µg·h/mL
